Experimental data from PMC8217219 (Bone, 2021).

Assays:
MC3T3 cells [1] = assay: Hoechst staining; type: cell-based; conditions: subconfluent MC3T3 cells, 100μM, 3 days
In short: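 Subconfluent, proliferating MC3T3-E1 (sc4) cells were exposed to test compound at 1, 10 or 100 μM for 3 days. Cells were washed with PBS, covered with 0.1X Tris-EDTA, frozen at −80°C for at least 2 h and thawed at room temperature. They were then stained 15 min in the dark with Hoechst 33258 (0.5 μg/ml in 0.3 M NaCl, 5 mM Tris, pH 8.0). Fluorescence was read at 340/460 and fit to a DNA standard curve. Values were normalized to DMSO control (1:100 dilution); n = 3.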

MC3T3 cells [2] = assay: Live/Dead cytotoxicity assay; type: cell-based; conditions: subconfluent MC3T3 cells, 100μM, 3 days
In short: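 Viability was scored in subconfluent MC3T3-E1 (sc4) cultures after 3 days with test compound at 1, 10 or 100 μM. Medium was removed and cells were incubated 20 min with calcein-AM and ethidium homodimer-1 in PBS. Live-cell fluorescence was read at 465/540 nm. Values were normalized to DMSO-treated control (1:100 dilution).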

H3K27me3 = assay: Western blot of cellular H3K27me3 levels; type: cell-based, mouse; conditions: MC3T3 cells, single dose 1μM, 24 hour treatment, relative to Gapdh
MC3T3 cells [3] = assay: Alizarin red staining; type: cell-based, mouse; conditions: for osteogenic boosting (calcium deposition, alizarin red) / mineralization (alizarin red staining, percent coverage area): 5μM, day 18; for osteogenic boosting (calcium deposition, alizarin red): Ezh2 overexpressing MC3T3 cells; for mineralization (alizarin red staining, percent coverage area): control MC3T3 cells (empty vector)
MC3T3 cells [4] = assay: Alkaline phosphatase; type: cell-based, mouse; conditions: day six; for alkaline phosphatase (Alpl) enzymatic activity: MC3T3 cells, optimal doses (40μM CPI-169, 5μM all others), vs vehicle
MC3T3 cells [5] = assay: MTS metabolic activity assay; type: cell-based; conditions: subconfluent MC3T3 cells, 10μM, 3 days
In short: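 Subconfluent MC3T3-E1 (sc4) cells were given test compound at 1, 10 or 100 μM for 3 days. The MTS reagent was used per kit protocol and absorbance was read at 490 nm. Metabolic activity was expressed relative to DMSO-treated control (1:100 dilution).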

MC3T3 cells [6] = assay: RT-qPCR of osteogenic genes; type: cell-based, mouse; conditions: for osteogenic markers (mRNA) / expression of bone-related genes: 5μM; for expression of bone-related genes: combined with Ezh2 siRNA knockdown, days five and ten
[7] = cited from earlier work
[8] = 5μM day two to five, combined with Ezh2 siRNA knockdown, day 24
[9] = MC3T3 cell differentiation, day ten
[10] = MC3T3 cells overexpressing Ezh2, day ten

Cc1cc(C)c(CN2CCc3c(Cl)cc(-c4c(C)noc4C)c(Cl)c3C2=O)c(=O)[nH]1 [PF-06726304]
cell numbers (Hoechst staining) (MC3T3 cells [1]): significant reductions | fraction of living cells (live/dead staining) (MC3T3 cells [2]): significant reductions

CCCc1cc(C)[nH]c(=O)c1CNC(=O)c1cc(-c2ccc(N3CCN(C(C)C)CC3)nc2)cc2c1cnn2C(C)C [UNC1999]
cell numbers (Hoechst staining) (MC3T3 cells [1]): significant reductions | fraction of living cells (live/dead staining) (MC3T3 cells [2]): significant reductions | reduction in H3K27me3 (H3K27me3): > 5 fold | ECM mineralization (alizarin red) (MC3T3 cells [3]; MC3T3 cells, optimal doses for first six days, day 24 and day 28): except UNC1999 | alkaline phosphatase (Alpl) enzymatic activity (MC3T3 cells [4]): except for UNC1999

CCS(=O)(=O)N1CCC([C@@H](C)n2c(C)c(C(=O)NCc3c(OC)cc(C)[nH]c3=O)c3ccccc32)CC1 [CPI-169]
cell numbers (Hoechst staining) (MC3T3 cells [1]): not observed | fraction of living cells (live/dead staining) (MC3T3 cells [2]): not observed | optimal dose (MC3T3 cells [3]; MC3T3 cells, 2X dose, from alizarin red quantitation (Fig. 4, red arrows)): 40 µM | alkaline phosphatase (Alpl) enzymatic activity (MC3T3 cells [4]): ~three fold stimulation

CCC(CC)n1ccc2c(C(=O)NCc3c(C)cc(C)[nH]c3=O)cc(C#N)cc21 [EI1]
metabolic activity (MTS) (MC3T3 cells [5]): less harmful to metabolic cell activity | cell numbers (Hoechst staining) (MC3T3 cells [1]): not observed | fraction of living cells (live/dead staining) (MC3T3 cells [2]): not observed | reduction in H3K27me3 (H3K27me3): 2–3 fold

CCN(c1cc(-c2ccc(CN3CCOCC3)cc2)cc(C(=O)NCc2c(C)cc(C)[nH]c2=O)c1C)C1CCOCC1 [EPZ-6438]
metabolic activity (MTS) (MC3T3 cells [5]): less harmful to metabolic cell activity | cell numbers (Hoechst staining) (MC3T3 cells [1]): significant reductions | fraction of living cells (live/dead staining) (MC3T3 cells [2]): significant reductions | reduction in H3K27me3 (H3K27me3): > 5 fold | alizarin red staining compared with GSK126 co-treatment (MC3T3 cells [3]; 5μM combined with Ezh2 siRNA, day 24): more robust staining | ECM mineralization (alizarin red) (MC3T3 cells [3]; [8]): enhances ECM mineralization | osteogenic boosting (calcium deposition, alizarin red) (MC3T3 cells [3]): not observed | mineralization (alizarin red staining, percent coverage area) (MC3T3 cells [3]): accelerated mineralization and more intense alizarin red staining | osteogenic markers (mRNA) (MC3T3 cells [6]; [9]): highly effective at increasing osteogenic markers | osteogenic markers (mRNA) (MC3T3 cells [6]; [10]): not when cells overexpress Ezh2 | expression of bone-related genes (MC3T3 cells [6]): co-stimulates expression of bone-related genes

CC[C@H](C)n1cc(C)c2c(C(=O)NCc3c(C)cc(C)[nH]c3=O)cc(-c3ccc(N4CCNCC4)nc3)cc21 [GSK126]
cell numbers (Hoechst staining) (MC3T3 cells [1]): significant reductions | fraction of living cells (live/dead staining) (MC3T3 cells [2]): significant reductions | reduction in H3K27me3 (H3K27me3): 2–3 fold | ECM mineralization (alizarin red) (MC3T3 cells [3]; [8]): enhances ECM mineralization | osteogenic boosting (calcium deposition, alizarin red) (MC3T3 cells [3]): not observed | mineralization (alizarin red staining, percent coverage area) (MC3T3 cells [3]): accelerated mineralization and more intense alizarin red staining | osteogenic markers (mRNA) (MC3T3 cells [6]; [9]): highly effective at increasing osteogenic markers | osteogenic markers (mRNA) (MC3T3 cells [6]; [10]): not when cells overexpress Ezh2 | expression of bone-related genes (MC3T3 cells [6]): co-stimulates expression of bone-related genes | adverse effects in other tissues and organs (e.g., spleen, liver) ([7]; adult mice (8–12 weeks) ref 29): no adverse effects | bone anabolic effect ([7]; adult mice (8–12 weeks) ref 29): modestly bone anabolic | bone accrual ([7]; normal and ovariectomized mice ref 29): effective for stimulation of bone accrual

Cc1cc(C)c(CNC(=O)c2cc(-c3ccc(N4CCN(C)CC4)nc3)cc3c2c(C)cn3C(C)C)c(=O)[nH]1 [GSK503]
cell numbers (Hoechst staining) (MC3T3 cells [1]): significant reductions | fraction of living cells (live/dead staining) (MC3T3 cells [2]): significant reductions | reduction in H3K27me3 (H3K27me3): > 5 fold

C[S+](C)[O-] [DMSO, dimethyl sulfoxide]
Alpl enzymatic activity (MC3T3 cells [4]; low (0.05%) and high (0.4%) doses vs osteogenic medium (OM)): enhance Alpl enzymatic activity | mRNA levels of osteoblast differentiation markers (Alpl, Sp7, Ibsp, Phospho1) (MC3T3 cells [6]; 0.05% DMSO or 0.4% DMSO vs no DMSO, osteogenic medium, six days): significantly elevated | expression of late marker Bglap (MC3T3 cells [6]; DMSO 0.05% or 0.4% in osteogenic media, day ten): did not show compelling changes
